# Assay results from ChEMBL document CHEMBL4406867, “Synthesis and antidepressant effect of novel aralkyl piperazine and piperidine derivatives targeting SSRI/5-HT1A/5-HT7” (Bioorg Med Chem Lett, 2019).
# Key:
# [1] = Clearance in rat liver microsomes at 1 uM in presence of NADPH generating system measured for 10 to 90 mins by LC-MS/MS analysis; type: ADME, Microsome
# Procedure, shortened: (§1)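 Rat liver microsomes; stability expressed as t1/2 (min) and intrinsic clearance (μL/min/mg).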
# [2] = target: Sodium-dependent serotonin transporter (Rattus norvegicus, UniProt P31652); test: Inhibition of rat synaptosomes 5HT transporter assessed as reduction in [3H]serotonin reuptake incubated for 15 mins by scintillation counting method; type: subcellular
# [3] = Half life in rat liver microsomes at 1 uM in presence of NADPH generating system measured for 10 to 90 mins by LC-MS/MS analysis; type: ADME, Microsome; procedure, shortened: as §1
# [4] = target: T1, 5-hydroxytryptamine receptor 1A (Homo sapiens, UniProt P08908); test: Displacement of [3H]-8-OH-DPAT from 5HT1A receptor (unknown origin) expressed in HEK293 cells membranes incubated for 60 mins by scintillation counting method; type: cell membranes
# T1 sequence (P08908 whole entry): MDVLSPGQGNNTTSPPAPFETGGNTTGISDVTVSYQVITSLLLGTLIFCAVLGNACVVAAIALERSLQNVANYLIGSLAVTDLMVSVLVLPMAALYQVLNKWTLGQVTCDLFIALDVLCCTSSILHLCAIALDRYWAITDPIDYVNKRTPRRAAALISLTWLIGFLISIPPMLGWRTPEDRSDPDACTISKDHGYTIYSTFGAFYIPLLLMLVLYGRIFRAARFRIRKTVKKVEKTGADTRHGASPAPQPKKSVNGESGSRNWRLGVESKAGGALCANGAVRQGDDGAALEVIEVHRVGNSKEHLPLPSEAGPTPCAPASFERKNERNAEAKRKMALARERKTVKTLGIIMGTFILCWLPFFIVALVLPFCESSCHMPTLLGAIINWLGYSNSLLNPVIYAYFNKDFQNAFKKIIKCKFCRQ
# [5] = target: T2, 5-hydroxytryptamine receptor 7 (Homo sapiens, UniProt P34969); test: Displacement of [3H]-LSD from 5HT7 receptor (unknown origin) expressed in CHO cell membranes incubated for 120 mins by scintillation counting method
# [6] = target: T3, 5-hydroxytryptamine receptor 1A (Homo sapiens) (UniProt P08908); test: Displacement of [3H]-8-OH-DPAT from 5HT1A receptor (unknown origin) expressed in HEK293 cells membranes at 10 uM incubated for 60 mins by scintillation counting method relative to control; type: cell membranes
# T3 sequence (whole entry): T1 sequence (P08908 whole entry)
# Procedure, shortened: (§2)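 Single-concentration screen at 10 μM, reported as percent inhibition; 5-HT1A by [3H]-8-OH-DPAT displacement from HEK-293 membrane homogenates, 5-HT7 by [3H]-LSD displacement from CHO membrane homogenates, SERT by [3H]-5-HT uptake into rat brain synaptosomes.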
# [7] = target: T2, 5-hydroxytryptamine receptor 7; test: Displacement of [3H]-LSD from 5HT7 receptor (unknown origin) expressed in CHO cell membranes at 10 uM incubated for 120 mins by scintillation counting method relative to control; procedure, shortened: as §2
# [8] = target: Sodium-dependent serotonin transporter (Rattus norvegicus) (UniProt P31652); test: Inhibition of rat synaptosomes 5HT transporter assessed as reduction in [3H]serotonin reuptake at 10 uM incubated for 15 mins by scintillation counting method relative to control; type: subcellular; procedure, shortened: as §2
# [9] = Half life in human liver microsomes at 1 uM in presence of NADPH generating system measured for 10 to 90 mins by LC-MS/MS analysis; type: ADME, Microsome
# Procedure, shortened: (§3)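 Human liver microsomes; metabolic stability as half-life (min) and clearance (μL/min/mg).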
# [10] = Clearance in human liver microsomes at 1 uM in presence of NADPH generating system measured for 10 to 90 mins by LC-MS/MS analysis; type: ADME, Microsome; procedure, shortened: as §3
# [11] = target: T1, 5-hydroxytryptamine receptor 1A; test: Agonist activity at human recombinant 5HT1A receptor (unknown origin) stably expressed in CHO-K1 incubated for 30 mins by [35S]GTPgammaS binding assay; type: functional
# [12] = target: T2, 5-hydroxytryptamine receptor 7; type: functional
# Mus musculus [13] = test: Antidepressant activity in orally dosed ICR mouse assessed as decrease in immobility time measured 1 hr post last dose by forced swim test; type: functional, organism-based
# Procedure, shortened: (§4)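 Male ICR mice dosed orally once daily for 7 days at 10, 20 or 40 mg/kg/day; immobility time scored in forced swim test against vehicle group; n = 10 per group, mean ± SEM.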
# Mus musculus [14] = test: Antidepressant activity in ICR mouse assessed as decrease in immobility time at 10 mg/kg, po administrated for daily for 7 days measured 1 hr post last dose by forced swim test relative to control; type: functional; set-up: scale not given: the % may be the effect or the level left; procedure, shortened: as §4
# Mus musculus [15] = test: Antidepressant activity in ICR mouse assessed as decrease in immobility time at 40 mg/kg, po administrated for daily for 7 days measured 1 hr post last dose by forced swim test relative to control; type: functional; set-up: scale not given: the % may be the effect or the level left; procedure, shortened: as §4
# Mus musculus [16] = test: Antidepressant activity in ICR mouse assessed as decrease in immobility time at 20 mg/kg, po administrated for daily for 7 days measured 1 hr post last dose by forced swim test relative to control; type: functional; set-up: scale not given: the % may be the effect or the level left; procedure, shortened: as §4
# Mus musculus [17] = test: Antidepressant activity in orally dosed ICR mouse assessed as decrease in immobility time measured 1 hr post last dose by tail suspension test; type: functional, organism-based
# Procedure, shortened: (§5)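 Male ICR mice given oral doses once daily for 7 days (10, 20, 40 mg/kg/day); immobility time recorded in tail suspension test versus control group.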
# Mus musculus [18] = test: Antidepressant activity in ICR mouse assessed as decrease in immobility time at 10 mg/kg, po administrated for daily for 7 days measured 1 hr post last dose by tail suspension test relative to control; type: functional; set-up: scale not given: the % may be the effect or the level left; procedure, shortened: as §5
# Mus musculus [19] = test: Antidepressant activity in ICR mouse assessed as decrease in immobility time at 20 mg/kg, po administrated for daily for 7 days measured 1 hr post last dose by tail suspension test relative to control; type: functional; set-up: scale not given: the % may be the effect or the level left; procedure, shortened: as §5
# Mus musculus [20] = test: Antidepressant activity in ICR mouse assessed as decrease in immobility time at 40 mg/kg, po administrated for daily for 7 days measured 1 hr post last dose by tail suspension test relative to control; type: functional; set-up: scale not given: the % may be the effect or the level left; procedure, shortened: as §5
# T2 sequence (P34969 whole entry): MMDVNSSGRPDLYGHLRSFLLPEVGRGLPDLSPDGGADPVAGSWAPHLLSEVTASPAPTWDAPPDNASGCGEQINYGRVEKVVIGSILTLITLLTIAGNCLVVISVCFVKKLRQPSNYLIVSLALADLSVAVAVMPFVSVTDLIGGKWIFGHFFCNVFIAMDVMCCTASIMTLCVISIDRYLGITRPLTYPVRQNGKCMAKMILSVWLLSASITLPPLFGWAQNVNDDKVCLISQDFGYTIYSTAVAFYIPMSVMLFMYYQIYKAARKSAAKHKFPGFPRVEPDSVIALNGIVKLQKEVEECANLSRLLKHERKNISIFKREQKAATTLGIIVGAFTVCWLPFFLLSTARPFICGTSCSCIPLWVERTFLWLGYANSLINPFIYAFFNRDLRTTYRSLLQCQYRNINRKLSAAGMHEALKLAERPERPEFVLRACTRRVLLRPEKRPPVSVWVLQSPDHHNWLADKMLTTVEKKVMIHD
# Sequence of Sodium-dependent serotonin transporter (P31652 whole entry): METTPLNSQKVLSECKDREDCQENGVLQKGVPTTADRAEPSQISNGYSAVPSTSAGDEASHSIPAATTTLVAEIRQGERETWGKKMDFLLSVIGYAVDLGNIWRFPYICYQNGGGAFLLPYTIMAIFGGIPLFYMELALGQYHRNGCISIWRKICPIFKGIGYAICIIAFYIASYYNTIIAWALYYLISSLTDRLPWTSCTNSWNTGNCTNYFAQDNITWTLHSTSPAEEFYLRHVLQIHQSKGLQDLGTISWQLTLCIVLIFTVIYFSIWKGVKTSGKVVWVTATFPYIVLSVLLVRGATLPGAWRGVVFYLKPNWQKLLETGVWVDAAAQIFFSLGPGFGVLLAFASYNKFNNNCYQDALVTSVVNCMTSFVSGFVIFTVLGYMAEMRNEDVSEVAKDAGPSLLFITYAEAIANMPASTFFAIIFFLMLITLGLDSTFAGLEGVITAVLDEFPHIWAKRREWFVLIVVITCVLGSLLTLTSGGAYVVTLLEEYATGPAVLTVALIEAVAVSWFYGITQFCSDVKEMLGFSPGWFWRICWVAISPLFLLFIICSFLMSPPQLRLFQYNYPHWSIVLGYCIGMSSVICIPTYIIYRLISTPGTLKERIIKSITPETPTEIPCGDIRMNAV
# Sequence of Sodium-dependent serotonin transporter (Rattus norvegicus) (P31652 whole entry): as above
SMILES,CLH [1],IC50 [2],half-life at 1 µM [3],Ki [4],Ki [5],other results
COc1ccc2[nH]c([S+]([O-])Cc3ncc(C)c(OC)c3C)nc2c1 (stereo not given) [OMEPRAZOLE],163 µL/min/mg,–,–,–,–,–
Fc1ccc(C2CCN(CCCc3c[nH]c4ccc(F)cc34)CC2)c(-c2ccsc2)c1,75.6 µL/min/mg,14 nM,18.3 min,–,–,–
Fc1ccc2[nH]cc(CCCN3CCN(c4nsc5ccccc45)CC3)c2c1,397 µL/min/mg,1.1 nM,3.5 min,1.6 nM,2.2 nM,–
Fc1ccc(N2CCN(CCCc3c[nH]c4ccc(F)cc34)CC2)c(-c2cc[nH]c2)c1,–,–,–,–,–,inhibition [6]: 97.4%; inhibition [7]: 99.1%; inhibition [8]: 78.9%
Fc1ccc(N2CCN(CCCc3c[nH]c4ccc(F)cc34)CC2)c(-c2cncnc2)c1,209 µL/min/mg,–,6.6 min,–,–,inhibition [6]: 98.8%; inhibition [7]: 90.9%; inhibition [8]: 102%
Fc1ccc(C2CCN(CCCc3c[nH]c4ccc(F)cc34)CC2)c(-c2ccccc2)c1,28.5 µL/min/mg,14 nM,48.6 min,–,–,half-life at 1 µM [9]: 49.9 min; CLH [10]: 27.8 µL/min/mg; EC50 [11]: 1180 nM; IC50 [12]: 650 nM; Activity (Mus musculus [13]): Dose-dependent effect; Activity (Mus musculus [14]): 29%; Activity (Mus musculus [15]): 43%; Activity (Mus musculus [16]): 47%; Activity (Mus musculus [17]): Dose-dependent effect; Activity (Mus musculus [18]): 28%; Activity (Mus musculus [19]): 35%; Activity (Mus musculus [20]): 43%
Cc1ccc(Sc2ccccc2N2CCNCC2)c(C)c1 [VORTIOXETINE],153 µL/min/mg,–,–,–,–,half-life at 1 µM [9]: 214 min; CLH [10]: 6.47 µL/min/mg; Activity (Mus musculus [15]): 35%
Fc1ccc(N2CCN(CCCc3c[nH]c4ccc(F)cc34)CC2)c(-c2ccoc2)c1,134 µL/min/mg,3 nM,10.3 min,15 nM,11 nM,–
Fc1ccc(N2CCN(CCCc3c[nH]c4ccc(F)cc34)CC2)c(-c2cn[nH]c2)c1,192 µL/min/mg,1.3 nM,7.2 min,6.3 nM,0.9 nM,–
Fc1ccc(N2CCN(CCCc3c[nH]c4ccc(F)cc34)CC2)c(-c2cccs2)c1,–,21 nM,–,38 nM,11 nM,–
Cn1cc(-c2cc(F)ccc2N2CCN(CCCc3c[nH]c4ccc(F)cc34)CC2)cn1,146 µL/min/mg,2.7 nM,9.5 min,–,–,–
Fc1ccc2[nH]cc(CCCCN3CCN(c4nsc5ccccc45)CC3)c2c1,403 µL/min/mg,7.08 nM,3.4 min,–,–,inhibition [6]: 101%; inhibition [7]: 98.5%
Fc1ccc(N2CCN(CCCc3c[nH]c4ccc(F)cc34)CC2)c(-c2cccnc2)c1,240 µL/min/mg,–,5.8 min,–,–,inhibition [6]: 99.1%; inhibition [7]: 100%; inhibition [8]: 104%
N#Cc1ccc2[nH]cc(CCCCN3CCN(c4ccc5oc(C(N)=O)cc5c4)CC3)c2c1 [VILAZODONE],48.6 µL/min/mg,–,28.5 min,–,3900 nM,half-life at 1 µM [9]: 53.3 min; CLH [10]: 26 µL/min/mg; Activity (Mus musculus [20]): 60%
Fc1ccc2c(C3CCN(CCCc4c[nH]c5ccc(F)cc45)CC3)noc2c1,301 µL/min/mg,0.92 nM,4.6 min,–,–,inhibition [6]: 101%; inhibition [7]: 99.8%
COc1ccc2c(c1)[C@]13CCCC[C@@H]1[C@H](C2)N(C)CC3 [DEXTROMETHORPHAN],–,–,–,–,–,half-life at 1 µM [9]: 44.7 min; CLH [10]: 31 µL/min/mg
Fc1ccc(N2CCN(CCCc3c[nH]c4ccc(F)cc34)CC2)c(-c2ccsc2)c1,56.5 µL/min/mg,4 nM,24.5 min,8.4 nM,2 nM,–
Fc1ccc2[nH]cc(CCN3CCN(c4nsc5ccccc45)CC3)c2c1,452 µL/min/mg,23 nM,3.1 min,1.6 nM,0.99 nM,–
